Measurements published in ChEMBL document CHEMBL2093137, “WHO-TDR NTD Screening”.
In brackets after ≈: the same amount, converted by molar mass.

Key:
[1] = WHO-TDR: Cytotoxicity; assay type: toxicity, cell-based; conditions: human, MRC5 cells
Plasmodium falciparum K1 = assay: WHO-TDR: Malaria; assay type: functional, organism-based, Homo sapiens; conditions: Erythrocyte
In short: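 Life Chemicals supplied the diverse library of 10,000 compounds, which had been filtered for drug-likeness and reactive groups. Each was screened against the K1 strain of Plasmodium falciparum at its intra-erythrocytic stage in human red blood cells, using previously published standard procedures and a reference drug as positive control. The table reports IC50 for antiplasmodial potency.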

Trypanosoma cruzi = assay: WHO-TDR: Chagas disease; assay type: functional, organism-based, Homo sapiens; conditions: MRC5
In short: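 Intracellular amastigotes of the Trypanosoma cruzi Tulahuen CL2 beta-galactosidase strain, grown in MRC-5SV2 human lung fibroblast host cells, were tested in a whole-organism screen. The compounds came from a 10,000-member diverse Life Chemicals library that had been filtered for drug-likeness and reactive groups. Previously published standard procedures were followed, with a reference drug as positive control, and potency is reported as IC50.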

[2] = test system: Trypanosoma brucei brucei; assay: WHO-TDR: Human African Trypanosomiasis (HAT); assay type: functional, organism-based; conditions: Squib-427
In short: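 Following previously published standard procedures, with reference drugs as positive controls, a whole-organism assay was run against bloodstream-form Trypanosoma brucei, Squib 427 strain. The compounds, 10,000 in all, came from a diverse Life Chemicals library filtered for drug-likeness and reactive groups. Reported values are IC50 for antiparasitic potency.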

Leishmania infantum = assay: WHO-TDR: Leishmaniasis; assay type: functional, organism-based, Mus musculus; conditions: Macrophage
In short: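 IC50 values describe antiparasitic potency in this whole-organism screen. Leishmania infantum MHOM/MA(BE)/67 amastigotes were tested inside murine peritoneal macrophages against a 10,000-compound diverse Life Chemicals library. A reference drug served as positive control.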

Schistosoma mansoni = assay: WHO-TDR: Schistosomiasis; assay type: functional; set-up: concentration or dose not given beside the values
In short: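 In this whole-organism assay, larval and/or adult worms of Schistosoma mansoni (Puerto Rican strain) were exposed to compounds from a diverse Life Chemicals library of 10,000 members. A reference drug served as positive control. Activity is stated as percent inhibition and IC50.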

Onchocerca ochengi = assay: WHO-TDR: Onchocerciasis; assay type: functional; set-up: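 at 12.5 µM on microfilariae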
In short: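 Microfilariae of Onchocerca ochengi or Onchocerca lienalis, animal pathogens standing in for the human parasite, were exposed to compounds in a whole-organism screen. The compounds came from a 10,000-compound diverse Life Chemicals library filtered for drug-likeness and reactive groups. Results are expressed as percent inhibition and IC50.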

Brugia malayi = assay: WHO-TDR: Lymphatic Filariasis; assay type: functional; set-up: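 tested at 10 µM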
In short: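 In a whole-organism assay, Brugia malayi microfilariae were screened against a diverse Life Chemicals library that had been filtered for drug-likeness and reactive groups. That library comprised 10,000 compounds. Activity is expressed as percent inhibition and as IC50.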

Row | Compound | IC50 [1] | IC50 (Plasmodium falciparum K1) | IC50 (Trypanosoma cruzi) | IC50 [2] | IC50 (Leishmania infantum) | % Inhibition (Schistosoma mansoni) | % Inhibition (Onchocerca ochengi) | % Inhibition (Brugia malayi)
1 | COc1ccc(C(CNS(=O)(=O)c2ccc(Cl)s2)N2CCOCC2)cc1 (stereo unspecified) | > 12.5 µg/mL | > 12.5 µg/mL | > 12.5 µg/mL | > 12.5 µg/mL | > 12.5 µg/mL | 0% | 100% | 0%
2 | O=C(c1ccc2c(c1)OCCO2)N(CCCn1ccnc1)c1nc2c(F)cccc2s1 | 6.23 µg/mL (≈ 14.2 µM) | 1.35 µg/mL (≈ 3.08 µM) | 3.6 µg/mL (≈ 8.22 µM) | 4.56 µg/mL (≈ 10.4 µM) | > 14.2 µg/mL | 0% | 100% | 0%
3 | Cc1ccc(S(=O)(=O)NCC(c2cccc3ccccc23)N2CCOCC2)cc1C (stereo unspecified) | > 12.7 µg/mL | 8.79 µg/mL (≈ 20.7 µM) | 4.18 µg/mL (≈ 9.85 µM) | 4.12 µg/mL (≈ 9.71 µM) | > 12.7 µg/mL | 0% | 100% | 25%
4 | COc1ccc(C)cc1S(=O)(=O)N1CCN(c2ccc(-c3cccs3)nn2)CC1 | > 12.9 µg/mL | > 12.9 µg/mL | > 12.9 µg/mL | > 12.9 µg/mL | 0.418 µg/mL (≈ 0.971 µM) | 0% | 0% | 0%
5 | O=C(C1CC1)N1CCN(c2ccc(-c3ccccn3)nn2)CC1 | 2.38 µg/mL (≈ 7.7 µM) | 1.05 µg/mL (≈ 3.39 µM) | 2.1 µg/mL (≈ 6.77 µM) | 2.94 µg/mL (≈ 9.49 µM) | > 9.28 µg/mL | 25% | 100% | 33.33%
6 | CC(C)(C)n1ncc2c(=O)n(CCC(=O)Nc3ccc4c(c3)OCO4)cnc21 | > 11.5 µg/mL | > 11.5 µg/mL | > 11.5 µg/mL | > 11.5 µg/mL | > 11.5 µg/mL | 100% | 0% | 20%
7 | COc1ccc(OC)c2sc(N(CC3CCCO3)C(=O)c3ccn(C)n3)nc12 (stereo unspecified) | > 12.1 µg/mL | > 12.1 µg/mL | > 12.1 µg/mL | > 12.1 µg/mL | 0.391 µg/mL (≈ 0.971 µM) | 16.7% | 0% | 0%
8 | O=c1ccc(-c2ccncc2)nn1CCCNS(=O)(=O)c1ccc2c(c1)CCCC2 | > 12.7 µg/mL | > 12.7 µg/mL | 4.77 µg/mL (≈ 11.2 µM) | > 12.7 µg/mL | > 12.7 µg/mL | 0% | 100% | 0%
9 | CCOC(=O)c1sc(NC(=O)C2CCCN2S(C)(=O)=O)nc1-c1ccccc1 (stereo unspecified) | > 12.7 µg/mL | > 12.7 µg/mL | > 12.7 µg/mL | > 12.7 µg/mL | > 12.7 µg/mL | 0% | 100% | 0%
10 | COc1cccc(NC(=O)NCCNc2ccc(Nc3cc(C)ccn3)nn2)c1 | > 11.8 µg/mL | 9.93 µg/mL (≈ 25.2 µM) | > 11.8 µg/mL | 3.82 µg/mL (≈ 9.71 µM) | > 11.8 µg/mL | 0% | 100% | 25%
11 | Cc1ccc(S(=O)(=O)N2CCN(c3ccc(Nc4cccnc4)nn3)CC2)c(C)c1 | 0.804 µg/mL (≈ 1.89 µM) | 0.716 µg/mL (≈ 1.69 µM) | 3.91 µg/mL (≈ 9.21 µM) | > 12.7 µg/mL | > 12.7 µg/mL | 0% | 100% | 0%
12 | Cc1cc(C(=O)Nc2nnc(-c3ccco3)o2)on1 | > 7.81 µg/mL | > 7.81 µg/mL | > 7.81 µg/mL | > 7.81 µg/mL | > 7.81 µg/mL | 25% | 100% | 20%
13 | O=S(=O)(c1cccnc1)N1CCN(c2ccc(-c3cccs3)nn2)CC1 | > 11.6 µg/mL | > 11.6 µg/mL | > 11.6 µg/mL | > 11.6 µg/mL | 0.376 µg/mL (≈ 0.97 µM) | 0% | 0% | 50%
14 | Cc1ccc(-n2ncc3c(=O)[nH]c(-n4nc(C)cc4NC(=O)C4CC4)nc32)cc1 | 0.591 µg/mL (≈ 1.52 µM) | 0.637 µg/mL (≈ 1.64 µM) | 0.214 µg/mL (≈ 0.55 µM) | 0.378 µg/mL (≈ 0.971 µM) | 0.313 µg/mL (≈ 0.804 µM) | 0% | 100% | 0%
15 | CC(=O)N1CCc2ccc(NC(=O)c3ccc(F)c(F)c3)cc21 | > 9.49 µg/mL | > 9.49 µg/mL | 2.93 µg/mL (≈ 9.25 µM) | > 9.49 µg/mL | 0.307 µg/mL (≈ 0.971 µM) | 8.3% | 75% | 0%
16 | Cn1nccc1C(=O)Nc1nc2c(s1)CSc1ccccc1-2 | 0.145 µg/mL (≈ 0.442 µM) | > 9.85 µg/mL | 2.05 µg/mL (≈ 6.23 µM) | 0.315 µg/mL (≈ 0.959 µM) | 3.19 µg/mL (≈ 9.71 µM) | 100% | 100% | 0%
17 | O=S(=O)(CCCOc1ccc2c(c1)OCO2)NCCc1c[nH]c2ccccc12 | > 12.1 µg/mL | > 12.1 µg/mL | 3.12 µg/mL (≈ 7.74 µM) | > 12.1 µg/mL | > 12.1 µg/mL | 0% | 100% | 0%
18 | COc1cccc(C2C(S(=O)(=O)c3ccc(C)cc3)=C(O)C(=O)N2c2ccc(C)cc2)c1 (stereo unspecified) | > 13.5 µg/mL | > 13.5 µg/mL | > 13.5 µg/mL | > 13.5 µg/mL | > 13.5 µg/mL | 0% | 100% | 20%
19 | CCSc1ccccc1C(=O)Nc1nnc(Cc2cccs2)o1 | 9.48 µg/mL (≈ 27.5 µM) | > 10.4 µg/mL | 3.48 µg/mL (≈ 10.1 µM) | 3.35 µg/mL (≈ 9.71 µM) | 0.336 µg/mL (≈ 0.973 µM) | 33.3% | 0% | 0%
20 | Cn1ccnc1N1CCN(CC(=O)Nc2ccccc2C(F)(F)F)CC1 | > 11 µg/mL | > 11 µg/mL | > 11 µg/mL | > 11 µg/mL | 0.357 µg/mL (≈ 0.972 µM) | 0% | 0% | 0%
21 | Cc1cc(C)c(S(=O)(=O)NCCNc2ccc(Nc3cccc(C)n3)nn2)c(C)c1 | 6.74 µg/mL (≈ 15.8 µM) | 2.41 µg/mL (≈ 5.65 µM) | 4.46 µg/mL (≈ 10.5 µM) | 4.14 µg/mL (≈ 9.71 µM) | 5.4 µg/mL (≈ 12.7 µM) | 33.3% | 100% | 0%
22 | Cc1ccnc(Nc2ccc(NCCNS(=O)(=O)c3ccc(F)cc3)nn2)c1 | > 12.1 µg/mL | 12.1 µg/mL (≈ 30 µM) | 4.13 µg/mL (≈ 10.3 µM) | 3.91 µg/mL (≈ 9.71 µM) | 3.91 µg/mL (≈ 9.71 µM) | 0% | 100% | 50%
